Source: ChEMBL document CHEMBL1764985, “Design, synthesis, and evaluation of coumarin-based molecular probes for imaging of myelination” (J Med Chem, 2011)
The source made the active and inactive calls. No cut-off for these calls is given here.

How the values were obtained:
Mus musculus [1] = species on record: Mus musculus; assay: Selectivity for mouse white matter myelin over gray matter myelin; format: tissue-based
Summary of the method: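 Mouse brain sections stained with compound at 100 μM. Fluorescence intensity measured in predefined ROIs: part of the corpus callosum (white matter) and a subcortical gray matter region. White/gray intensity ratio calculated; mean ± SD, n = 3.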

[2] = biological target: Myelin basic protein (Mus musculus) (UniProt P04370); assay: Binding affinity to corpus collosum myelin in central nervous system of mouse […] by fluorescent microscopy; format: tissue-based; conditions: Corpus callosum
Sequence of Myelin basic protein (Mus musculus) (P04370 whole entry, the tested form may be a part): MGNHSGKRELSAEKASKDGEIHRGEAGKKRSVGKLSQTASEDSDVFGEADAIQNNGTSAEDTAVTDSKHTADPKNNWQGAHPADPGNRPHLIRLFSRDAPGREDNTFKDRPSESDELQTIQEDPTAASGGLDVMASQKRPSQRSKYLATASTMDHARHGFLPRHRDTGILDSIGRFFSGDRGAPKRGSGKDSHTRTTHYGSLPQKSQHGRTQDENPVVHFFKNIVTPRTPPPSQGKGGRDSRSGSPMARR

[3] = Half life of the compound in mouse brain; format: ADME, tissue-based
[4] = biological target: Myelin basic protein (Mus musculus) (UniProt P04370); assay: Binding affinity to sciatic nerve myelin in peripheral nervous system of mouse at 100 uM […] by Black gold II staining
[5] = Lipophilicity, log P of the compound; format: physicochemical; conditions: octanol/water
[6] = biological target: Myelin basic protein (Mus musculus) (UniProt P04370); assay: Binding affinity to temporal cortex myelin in mouse by fluorescent microscopy; format: tissue-based
Summary of the method: (§1)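 Wild-type mice given 40 mg/kg via tail vein under anesthesia, then perfused transcardially with saline followed by 4% PFA in PBS. Brain sections imaged by fluorescence microscopy (BP470/40 nm filter) for in situ staining in cerebellum, caudate putamen/striatum and temporal cortex. Same sections co-stained with anti-MBP antibody for comparison.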

[7] = biological target: Myelin basic protein (Mus musculus) (UniProt P04370); assay: Binding affinity to corpus collosum myelin in myelin deficient shiverer mouse assessed as myelination levels at 100 uM after 20 mins by fluorescent microscopy relative to control; conditions: Corpus callosum
Summary of the method: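 Frozen 20 μm brain sections from wild-type C57BL/6 and shiverer (C3Fe.SWV-Mbp^shi/J) mice stained with compound at 100 μM, with anti-MBP immunostaining of the same sections. Pixel intensity in a corpus callosum ROI (midline to below cingulum apex) quantified. Wild-type set to 100, shiverer expressed as percentage. Nonpaired Student's t test.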

[8] = biological target: Myelin basic protein (Mus musculus) (UniProt P04370); assay: Binding affinity to caudate putamen myelin in mouse by fluorescent microscopy; format: tissue-based; summary of the method: as §1
[9] = biological target: Myelin basic protein (Mus musculus) (UniProt P04370); assay: Binding affinity to cerebellum myelin in central nervous system of mouse […] by fluorescent microscopy
Mus musculus [10] = assay: Binding affinity to sciatic nerve myelin in C57BL/6 mouse at 40 mg/kg after 20 mins, iv after 10 mins by fluorescent microscopy; format: functional, organism-based; set-up: dose 40 mg/kg
Summary of the method: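 Eight-week C57BL/6 mice dosed 40 mg/kg by tail vein in saline; saline alone as control. At 10 min, mice anesthetized with isoflurane and sciatic nerves surgically exposed and imaged under a dissection fluorescence microscope (LP 590 filter). Nerves imaged again after perfusion.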

CC(=O)Oc1ccc2cc(-c3ccc(N(C)C)cc3)c(=O)oc2c1
white/gray matter fluorescence ratio (Mus musculus [1]): 1.35
Activity [2]: Active

O=c1cc(C(F)(F)F)c2ccc(O)cc2o1
Activity [2]: inactive

CCN(CC)c1ccc(-c2ccc3cc(-c4nc5ccccc5[nH]4)c(=O)oc3c2)cc1
Activity [2]: Active

Nc1cc(=O)oc2ccccc12
Activity [2]: inactive

COc1ccc2ccc(=O)oc2c1
Activity [2]: inactive

O=c1cc(O)c2ccccc2o1
Activity [2]: inactive

Cc1ccc2ccc(=O)oc2c1
Activity [2]: inactive

CCN(CC)c1ccc(-c2ccc3cc(-c4nc5ccccc5n4C)c(=O)oc3c2)cc1
Activity [2]: Active

O=c1oc2cc(O)ccc2cc1-c1ccccc1
Activity [2]: inactive

CCN(CC)c1ccc(-c2ccc3cc(-c4ccc(CBr)cc4)c(=O)oc3c2)cc1
Activity [2]: Active

CN(C)c1ccc(-c2cc3cc(O)ccc3oc2=O)cc1
white/gray matter fluorescence ratio (Mus musculus [1]): 1.48
Activity [2]: Active

CN(C)c1ccc(-c2cc3ccc(OCCF)cc3oc2=O)cc1
white/gray matter fluorescence ratio (Mus musculus [1]): 1.52
Activity [2]: Active

O=c1oc2ccccc2cc1-c1ccccc1
Activity [2]: inactive

O=c1oc2ccc(F)cc2cc1-c1ccc([N+](=O)[O-])cc1
Activity [2]: inactive

O=c1oc2ccccc2cc1-c1ccc([N+](=O)[O-])cc1
Activity [2]: inactive

CN(C)c1ccc2c(C(F)(F)F)cc(=O)oc2c1
Activity [2]: inactive

CN(C)c1ccc(-c2cc3cc(F)ccc3oc2=O)cc1
Activity [2]: Active

CN(C)c1ccc(-c2cc3cc(OCCF)ccc3oc2=O)cc1
white/gray matter fluorescence ratio (Mus musculus [1]): 1.33
Activity [2]: Active

CN(C)c1ccc(-c2cc3ccccc3oc2=O)cc1
white/gray matter fluorescence ratio (Mus musculus [1]): 1.34
Activity [2]: Active

O=c1ccc2ccccc2o1
Activity [2]: inactive

Nc1ccc(-c2cc3cc(F)ccc3oc2=O)cc1
Activity [2]: Active

CN(C)c1ccc(-c2cc3cc(OCCCF)ccc3oc2=O)cc1
white/gray matter fluorescence ratio (Mus musculus [1]): 1.38
Activity [2]: Active

CCN(CC)c1ccc(-c2ccc3cc(-c4nc5ccccc5s4)c(=O)oc3c2)cc1
Activity [2]: Active

Nc1ccc(-c2cc3ccccc3oc2=O)cc1
white/gray matter fluorescence ratio (Mus musculus [1]): 1.39
Activity [2]: Active

CCN(CC)c1ccc(-c2ccc3cc(C(=O)c4cccs4)c(=O)oc3c2)cc1
Activity [2]: Active

CCN(CC)c1ccc(-c2ccc3cc(-c4ccc([N+](=O)[O-])cc4)c(=O)oc3c2)cc1
Activity [2]: Active

O=c1oc2ccccc2c(O)c1Cc1c(O)c2ccccc2oc1=O
Activity [2]: inactive

Nc1cc2ccccc2oc1=O
Activity [2]: inactive

Cc1cc(=O)oc2ccccc12
Activity [2]: inactive

CCN(CC)c1ccc(-c2ccc3cc(-c4ccc(N)cc4)c(=O)oc3c2)cc1
Activity [2]: Active

CC(=O)Oc1ccc2oc(=O)c(-c3ccc(N(C)C)cc3)cc2c1
white/gray matter fluorescence ratio (Mus musculus [1]): 1.53
Activity [2]: Active

Nc1ccc2c(C(F)(F)F)cc(=O)oc2c1
Activity [2]: inactive

O=c1oc2ccccc2cc1O
Activity [2]: inactive

CN(C)c1ccc(-c2cc3ccc(O)cc3oc2=O)cc1
white/gray matter fluorescence ratio (Mus musculus [1]): 1.25
Activity [2]: Active

CN(C)c1ccc(-c2cc3ccc(OCCCF)cc3oc2=O)cc1
white/gray matter fluorescence ratio (Mus musculus [1]): 1.54
half-life [3]: 20 min
Activity [4]: Active
logP [5]: 3.82
Activity [2]: Active
Activity [6]: Active
Activity [7]: 12%
Activity [8]: Active
Activity [9]: Active
Activity (Mus musculus [10]): Active
